# Results collected from several papers.
# Compare with care: the assays were run in different laboratories.
# Target: Glycogen synthase kinase-3 beta (GSK3B, Homo sapiens, UniProt P49841)
SMILES,assay,conditions,measurement,value
CCN(CC)c1ccc(C2=NNC(=O)CC2C)cc1[N+](=O)[O-] (stereo not drawn),"enzyme activity, inhibitor",10 µM,remaining activity,93%
CCC(=O)N[C@H]1CC[C@@H](C(=O)N(C)c2ccc(-c3nc4ccccc4o3)cc2)C1,"cell-free assay, competition with immobilised ligand",1 µM,remaining binding,81%
COc1cc(Nc2cnc(C#N)c(O[C@H](C)CN(C)C)n2)ncc1-c1cnn(C)c1,"enzyme activity, inhibitor, radiometric",1 µM,remaining activity,90%
Nc1ncnc2c1ncn2[C@@H]1O[C@H](COP(=O)(O)OP(=O)(O)OP(=O)(O)O)[C@@H](O)[C@H]1O,"enzyme activity, substrate, radiometric",,Km,9.3 µM
O=Nc1c(-c2c(O)[nH]c3ccccc23)[nH]c2ccccc12,cell-free assay,0.5 µM,remaining signal,27.3%
FC(F)(F)Oc1cccc(-c2cnc3ccc(-c4ccncc4)nn23)c1,"enzyme activity, inhibitor, radiometric",1 µM,activity vs control,88%
COc1cc(-c2coc3cc(O)c(OC)c(O)c3c2=O)cc(O)c1OC,"enzyme activity, inhibitor, ADP detection",100 µM,inhibition,29%
O=C(Nc1cnn(-c2csc(C(=O)NC3COC3)c2)c1)Nc1ccccc1Cl,"enzyme activity, inhibitor",5 µM,remaining activity,95%
CCCOc1ccc([C@H]2[C@H](C(=O)O)[C@@H](c3ccc4c(c3)OCO4)CN2CC(=O)Nc2c(CC)cccc2CC)cc1,"cell-free assay, competition with immobilised ligand",1 µM,remaining binding,73%
COc1ccc(COc2ccc(Cc3cnc(N)nc3N)cc2OC)cc1,cell-free assay,0.5 µM,remaining signal,97.8%
CN1CCN(c2cnc3c(C4CCN(C(=O)c5ccc(OC(F)(F)F)cc5N)CC4)ncnc3c2)CC1,"cell-free assay, competition with immobilised ligand",1 µM,remaining binding,100%
N#CCCc1ccc2c(c1)-c1[nH]c3ccc([N+](=O)[O-])cc3c1CC(=O)N2,cell-free assay,0.5 µM,remaining signal,2.71%
CS(=O)(=O)NCC[C@H](NC(=O)c1cncc2c1cnn2-c1ccc(F)cc1)c1ccnc(S(C)(=O)=O)c1,"cell-free assay, competition with immobilised ligand",1 µM,remaining binding,100%
CC1CCc2c(N3CCC(O)CC3)c(F)cc3c(=O)c(C(=O)O)cn1c23 (stereo not drawn),"enzyme activity, inhibitor, ADP detection",100 µM,inhibition,46.1%
Nc1nc(Nc2ccc(S(N)(=O)=O)cc2)nn1C(=O)c1c(F)cccc1F,cell-free assay,0.5 µM,remaining signal,22%
O=C(Nc1cnn(-c2csc(C(=O)NC3COC3)c2)c1)Nc1c(F)cccc1Cl,"enzyme activity, inhibitor",5 µM,remaining activity,95.7%
COc1cc(/C=C/C(=O)CC(=O)/C=C/c2ccc(O)c(OC)c2)ccc1O,"enzyme activity, inhibitor",1 µM,activity vs control,105%
COc1cc2c(cc1OC)-c1c(oc3c4c(ccc3c1=O)OC(C)(C)C=C4)CO2,"enzyme activity, inhibitor, ADP detection",100 µM,inhibition,10.4%
O=c1cc(-c2cccc3c2Sc2ccccc2S3)oc(N2CCOCC2)c1,"enzyme activity, inhibitor",0.5 µM,remaining activity,98.7%
Cn1c(=O)n(-c2ccc(C(C)(C)C#N)cc2)c2c3cc(-c4cnc5ccccc5c4)ccc3ncc21,"enzyme activity, inhibitor",10 µM,remaining activity,76%
O=c1cccc(C=Cc2ccc3c(c2)OCO3)o1,"enzyme activity, inhibitor, ADP detection",100 µM,inhibition,26.1%
CC(C)(C)c1nc2c(s1)c1nc(N)ncc1c1ccc(NS(=O)(=O)c3c(F)cccc3F)c(F)c12,"enzyme activity, inhibitor, radiometric",1 µM,remaining activity,91%
CCN(CC)CCNC(=O)c1c(C)[nH]c(/C=C2\C(=O)Nc3ccc(Cl)cc32)c1C,"enzyme activity, inhibitor",0.5 µM,remaining activity,93.1%
Nc1ncnc2occ(-c3ccc(NC(=O)Nc4cc(C(F)(F)F)ccc4F)cc3)c12,"enzyme activity, inhibitor",20 µM,remaining activity,57%
COc1ccc([C@H]2COc3c(ccc(O)c3OC)C2)c(OC)c1O,"enzyme activity, inhibitor, ADP detection",100 µM,inhibition,15.7%
C[C@@H](c1cccc(C#N)c1)n1cc(Cl)cc(C(N)=O)c1=N,"cell-free assay, competition with immobilised ligand",1 µM,remaining binding,88%
Oc1cc2c(cc1O)C1c3ccc(O)c(O)c3OCC1(O)C2 (stereo not drawn),"enzyme activity, inhibitor, ADP detection",100 µM,inhibition,50.5%
Cc1cnc(NC2CCOCC2)nc1-n1cnc(C(=O)NC(CN)c2cc(F)cc(Cl)c2)c1 (stereo not drawn),"enzyme activity, inhibitor, radiometric",1 µM,remaining activity,7%
C[C@H](c1ccc(F)cc1)N(Cc1cccc(C(=O)O)c1)C(=O)c1cnc2ccccc2c1,"cell-free assay, competition with immobilised ligand",1 µM,remaining binding,100%
Cc1ncc([N+](=O)[O-])n1CCO,"enzyme activity, inhibitor, ADP detection",100 µM,inhibition,32.8%
Cn1cc(Cl)c2c(Oc3c(F)cc(Nc4cc(Cl)nc(N)n4)cc3F)ccnc21,"cell-free assay, competition with immobilised ligand",0.1 µM,remaining binding,90%
COc1ccc(CNC(=O)Nc2ncc([N+](=O)[O-])s2)cc1,cell-free assay,0.5 µM,remaining signal,40.2%
Fc1ccc([C@@H]2CCNC[C@H]2COc2ccc3c(c2)OCO3)cc1,"enzyme activity, inhibitor, ADP detection",100 µM,inhibition,0.9%
CN(C)C1CCN(CC#Cc2nn(C3CCCC3)c3nc(NCc4ccccc4)ncc23)C1 (stereo not drawn),"enzyme activity, inhibitor, FRET",10 µM,inhibition,7%
Nc1[nH]nc2nc3ccccc3nc12,"enzyme activity, inhibitor",0.5 µM,remaining activity,99.7%
Cc1cc(-n2nc(Cc3cc(F)cc(C(F)(F)F)c3)nc2C)ccc1C(N)=O,"cell-free assay, competition with immobilised ligand",1 µM,remaining binding,98%
